Screening data: PubChem, SRMLSC
In the library only some 6.6% were active in any assay of this set; here they are far more common.
Ecoli WT expand – E. coli BW25113 growth inhibition, expanded screen; OD600 absorbance; growth inhibition, % at 100 µM; 98,000 tested, 0.15% active; AID 710;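 active = growth inhibition above about 50% at one test dose, limit read from the data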;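 note: growth measured after 20 h incubation at 37 °C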
PostGolgi yeast – growth inhibition of a yeast mutant, post-Golgi transport screen | post-Golgi transport phenotypic cell assay | inhibition, % at 10 µM | 98,000 tested, 0.9% active | AID 739;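 note: yeast cells grown in 1536-well plates; yeast grown about 18 h at 30C before absorbance read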
PostGolgi ctrl – growth of the yeast control strain, post-Golgi counter-screen. 98,000 tested, 5% active. AID 738. efflux-deficient yeast background strain, growth absorbance A615, 16 h. inhibition, % at 10 µM
Her2 expr inh – Her2 kinase expression inhibition | SKBR-3 HER2 protein level, AlphaScreen, 18-24 h; active compounds read low | HER2 level % of control, % at 10 µM | 65,000 tested, 0.69% active | AID 645;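 active = HER2 level under 5% of the carrier-only control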;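 note: 100% = DMSO carrier and 0% = 500 nM PU-H71 HSP90 inhibitor; lower value means stronger loss of Her2 protein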
Ecoli tolC – growth inhibitors of E. coli BW25113 tolC mutant | 65,000 tested, 2.2% active | AID 573 | growth inhibition, % at 10 µM (by protocol) | OD615;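 active = growth inhibition at or above a cutoff equal to the mean over every tested compound plus 3 SD, cut at about 60% in these data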;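 note: growth measured after 20 h incubation at 37 °C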
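Test system: E. coli BW25113 ΔtolC::kan bacteria; incubation: 37 °C, 20 h exposure; medium: LB broth supplemented with 50 µg/mL kanamycin; read-out basis: percent growth inhibition; signal: A615 absorbance measurement; compound: 10 µM final, single dose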
* marks the source's active call; other numbers are inactive results; · = no result given. Cut-off read from the data, not from the text of the source, unless noted: active = inhibition above about 30%; inactive = the rest.

SMILES	Ecoli WT expand	PostGolgi yeast	PostGolgi ctrl	Her2 expr inh	Ecoli tolC
CC1CCC(C(C)C)C(OC(=O)CSc2nnc(N)s2)C1 (configuration not stated)	7.0	4.0	32.3*	·	·
COc1ccc(-c2cnc(N)nc2-c2ccc(OC)cc2O)cc1	3.0	-5.9	28.2	103.0	7.4
CC1=CC(C)(C)N(S(=O)(=O)c2ccc(C)cc2)c2ccccc21	-10.0	-6.7	32.1*	·	·
CCc1nnc(NC(=O)C2Cc3ccccc3CN2S(=O)(=O)c2ccc(C)cc2)s1 (configuration not stated)	1.0	5.3	40.6*	·	·
CCN(CC)S(=O)(=O)c1ccc2[nH]c(=O)[nH]c2c1	-6.0	-0.2	0.5	110.5	-5.8
Cc1cc(C(=O)CSc2nnc(N)s2)c(C)n1CCc1ccc(F)cc1	4.0	-9.6	4.4	102.8	14.5
CCOc1ccc(NC(=O)c2cccc(OC(=S)N3CCC(C)CC3)c2)cc1	-18.0	1.2	15.1	·	·
CC(C)(C)C1CCc2nc(NC(=O)Cc3cn4ccsc4n3)sc2C1 (configuration not stated)	4.0	0.3	46.2*	92.4	58.4
Cc1cc(N2CCOCC2)n2nc(C)c(-c3ccccc3)c2n1	-10.0	-7.6	16.8	89.1	-16.6
CCOC(=O)C1=C(C)NC(SCC(N)=O)=C(C#N)C1c1cccs1 (configuration not stated)	22.0	-6.6	4.9	·	·
O=C(C1CCN(S(=O)(=O)c2ccc3ccccc3c2)CC1)N1CCN(c2ncccn2)CC1	-6.0	1.9	11.7	83.2	9.1
Cc1ccc(C(=O)Nc2ccccc2C(=O)N2CC3(C)CC2CC(C)(C)C3)cc1 (configuration not stated)	-8.0	1.6	41.1*	·	·
Cc1cccc(N2C(=O)C(Cl)=C(Nc3c(C)n(C)n(-c4ccccc4)c3=O)C2=O)c1C	8.0	-10.2	-0.1	·	·
C=CCOC(=O)CSCC(NC(=O)OC(C)(C)C)C(=O)OCC (configuration not stated)	8.0	7.9	4.6	·	·
N#CC1=C(N)Oc2n[nH]c(-c3cccs3)c2C1c1ccsc1 (configuration not stated)	-2.0	8.3	8.3	99.0	98.0*
Cc1nnc(Sc2nc(Sc3nnc(C)s3)nc(N3CCN(C)CC3)n2)s1	·	·	·	-33.3*	-11.1
CCC(C)(C)C1CCc2c(sc(NC(=O)c3ccoc3C)c2C(N)=O)C1 (configuration not stated)	-1.0	12.8	-10.8	·	·
c1ccc(-c2ccccc2-c2nc(-c3ccncc3)no2)cc1	9.0	16.9	56.1*	68.6	23.8
O=C1C=C(NCc2ccco2)CCC1	1.0	8.3	16.5	114.8	-13.9
CCC(=O)Nn1cnc2c(c1=O)C1(CCCCC1)Cc1ccccc1-2	12.0	3.2	30.9*	·	·
COc1ccccc1C1CC(c2ccc(Cl)cc2)Nc2ncnn21 (configuration not stated)	10.0	3.9	2.7	90.6	60.4*
CCOC(=O)c1nnc(-c2ccc(C)cc2)nc1Oc1ccccc1Cl	-5.0	-1.7	46.6*	·	·
Cc1ccc(C(=O)N2c3ccc(F)cc3CCC2C)o1 (configuration not stated)	-5.0	-6.7	7.0	121.9	16.4
O=S(=O)(NCC(c1cccnc1)N1CCN(c2ccc(F)cc2)CC1)c1ccc(F)cc1 (configuration not stated)	3.0	89.7*	73.1*	108.3	0.3
CCOC(=O)c1nnc(-c2ccccc2)nc1NCc1ccc(Cl)cc1	-14.0	15.4	38.8*	·	·
SMILES	Ecoli WT expand	PostGolgi yeast	PostGolgi ctrl	Her2 expr inh	Ecoli tolC
CCOc1ccccc1-c1cc(C(=O)N/N=C/c2ccc3c(c2)OCO3)c2ccccc2n1	-6.0	52.8*	91.6*	·	·
CCC(C)NC(=O)c1c(N)n(/N=C/c2ccccn2)c2nc3ccccc3nc12 (configuration not stated)	-17.0	1.2	37.4*	47.7	21.2
CCCC(C)NC1=NCCCCC1 (configuration not stated)	-2.0	6.8	-1.5	·	·
O=C(CSc1nc(Cc2ccccc2)nc2ccccc12)c1ccc2c(c1)OCCO2	-4.0	20.1	16.9	·	·
O=C(C1CCCN(S(=O)(=O)c2ccc(Cl)cc2)C1)N(Cc1cccs1)C1CC1 (configuration not stated)	0.0	93.8*	20.5	84.3	58.3
CC1(C)CC(=O)C(C=NCCN2CCN(CCCCS(=O)(=O)O)CC2)=C(O)C1	-1.0	5.6	32.5*	90.2	-6.9
CCCCN(CC)CCCNC(=O)c1cc2cc3ccc(OC)cc3nc2o1	2.0	7.3	45.6*	89.4	0.3
CCCCN(CC)c1nc(-c2ccncc2)nc2ccccc12	13.0	5.2	63.5*	·	·
COc1nc(-c2ccncc2)nc2ccccc12	3.0	4.5	10.1	·	·
COc1ccc(Cl)cc1N1Cc2ccccc2C1	-13.0	-5.4	32.1*	·	·
CCN1C(=O)c2ccc(C(=O)NCc3ccccc3)cc2C1=O	-5.0	41.7*	2.8	69.4	-2.2
CCOc1ccccc1Cn1c(=O)oc2ccc(C)cc21	·	·	·	84.0	38.3
CCOC(=O)c1ccc(NC(=O)c2ccc(NC(=O)c3ccccc3)cc2)cc1	-5.0	-3.2	-5.9	·	·
C/C(CC(=O)Nc1cc(Cl)ccc1Cl)=N\NC(N)=S	13.0	5.5	4.0	·	·
CCOC(=O)CC(=O)Nc1ccc(C(=O)OCC)cc1	-2.0	2.3	4.6	94.7	-5.3
C=C(C)COc1ccc(-c2n[nH]c(C)c2Oc2ccccc2OC)c(O)c1	9.0	0.3	16.7	-6.3*	87.7*
O=C(CSc1ncc(C(F)(F)F)cc1Cl)N1CCN(S(=O)(=O)c2ccc(Cl)cc2)CC1	-7.0	-8.6	15.6	·	·
CCOC(=O)c1cnn(-c2ncnc3sc4c(c23)CCC4)c1N	-9.0	2.3	4.5	87.8	-10.5
COC(=O)c1[nH]c2ccc(C)cc2c1NC(=O)CCN1CCN(Cc2ccc3c(c2)OCO3)CC1	3.0	-2.4	-7.1	101.2	10.2
c1ccc(Cc2nn3c(C4COc5ccccc5O4)nnc3s2)cc1 (configuration not stated)	0.0	-5.4	18.4	93.2	16.8
CN1CCN(CC(=O)N2c3ccccc3C(=O)Nc3cccnc32)CC1	·	·	·	79.5	13.1
O=c1[nH]c2ccc(Cl)cc2c(-c2ccccc2)c1N1CCN(c2ccccn2)CC1	-9.0	30.6*	81.7*	93.2	48.9
c1ccc(-c2cc3c(ccc4nonc43)nn2)cc1	-1.0	-1.0	9.8	70.5	12.7
Cc1cc(C)nc(NC(=NCCc2c[nH]c3ccccc23)NC(=O)c2ccco2)n1	-11.0	11.2	41.8*	69.7	22.1
COc1ccc(OC)c(C2=NOC(C(=O)Nc3ccccc3SC)C2)c1 (configuration not stated)	-9.0	-0.8	16.3	·	·
